Test results taken from ChEMBL document CHEMBL1137660, “Molecular and biochemical characterization of the chromosome-encoded class A beta-lactamase BCL-1 from Bacillus clausii” (Antimicrob Agents Chemother, 2007).

How the values were obtained:
[1] = Ratio of Kcat to Km for Bacillus clausii NR beta-lactamase BCL1 to ratio of Kcat/Km for Bacillus anthracis beta-lactamase Bla1
[2] = Ratio of Kcat for Bacillus cereus beta-lactamase BcI to Kcat for Bacillus clausii NR beta-lactamase BCL1
[3] = Ratio of Kcat for Bacillus clausii NR beta-lactamase BCL1 to Kcat for Bacillus cereus beta lactamase BcI
[4] = target: T1, Beta-lactamase (Bacillus clausii) (UniProt A8RR46); assay: Activity of Bacillus clausii NR beta-lactamase BCL1 expressed in Escherichia coli BL21 (DE3) assessed as specific activity per mg of protein at 100 uM; conditions: Shouchella clausii
T1 sequence (whole entry): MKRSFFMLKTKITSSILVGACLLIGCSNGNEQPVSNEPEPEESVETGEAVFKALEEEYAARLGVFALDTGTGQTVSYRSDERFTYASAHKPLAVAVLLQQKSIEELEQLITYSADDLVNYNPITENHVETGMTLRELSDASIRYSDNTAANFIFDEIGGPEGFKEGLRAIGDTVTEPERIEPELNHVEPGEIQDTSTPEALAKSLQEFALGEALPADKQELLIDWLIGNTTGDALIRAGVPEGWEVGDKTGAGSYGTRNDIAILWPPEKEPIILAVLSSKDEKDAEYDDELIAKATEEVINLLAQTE
Procedure, shortened: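 Enzyme from E. coli BL21(DE3)(pET-BCL-1), induced with 0.4 mM IPTG at 37°C for 5 h in TS broth with amoxicillin and kanamycin. Cells were sonicated. Enzyme purified by S-Sepharose (50 mM phosphate, pH 6.5) then Q-Sepharose (20 mM Tris-HCl, pH 9; 0–1 M NaCl gradient). Protein by DC assay. Activity read with 100 μM cephalothin as substrate.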

[5] = target: T1, Beta-lactamase (Bacillus clausii); assay: Induction of Bacillus clausii ATCC 21537 beta-lactamase BCL1 activity expressed in Escherichia coli BL21 (DE3) assessed as specific activity per mg of protein at 5 ug/ml; conditions: Shouchella clausii
Procedure, shortened: (§1)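 Induction in B. clausii NR and ATCC 21537 cultures using cefoxitin at 1 to 5 μg/ml as inducer. β-Lactamase activity of extracts read with 100 μM penicillin G as substrate and expressed per mg protein.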

[6] = target: T1, Beta-lactamase (Bacillus clausii); assay: Induction of Bacillus clausii NR beta-lactamase BCL1 activity expressed in Escherichia coli BL21 (DE3) assessed as specific activity per mg of protein at 5 ug/ml; conditions: Shouchella clausii; procedure, shortened: as §1

SMILES	fold change (FC) [1]	fold change (FC) [3]	also measured
CC1(C)S[C@@H]2[C@H](NC(=O)Cc3ccccc3)C(=O)N2[C@H]1C(=O)O	10	–	Ratio [2]: 200
O=C(Cc1cccs1)N[C@@H]1C(=O)N2C(C(=O)[O-])=C(C[n+]3ccccc3)CS[C@H]12	2	–	–
CC1(C)S[C@@H]2[C@H](NC(=O)[C@H](N)c3ccc(O)cc3)C(=O)N2[C@H]1C(=O)O	10	–	–
CO/N=C(\C(=O)N[C@@H]1C(=O)N2C(C(=O)O)=C(COC(N)=O)CS[C@H]12)c1ccco1	–	100	–
CC(=O)OCC1=C(C(=O)O)N2C(=O)[C@@H](NC(=O)Cc3cccs3)[C@H]2SC1	–	100	Activity [4]: 35 U
CO[C@@]1(NC(=O)Cc2cccs2)C(=O)N2C(C(=O)O)=C(COC(N)=O)CS[C@@H]21	–	–	Activity [5]: 500 U; Activity [6]: 500 U
CC1(C)S[C@@H]2[C@H](NC(=O)[C@H](C(=O)O)c3ccsc3)C(=O)N2[C@H]1C(=O)O	10	–	–
CO/N=C(\C(=O)N[C@@H]1C(=O)N2C(C(=O)O)=C(COC(C)=O)CS[C@H]12)c1csc(N)n1	–	100	–
CO/N=C(\C(=O)N[C@@H]1C(=O)N2C(C(=O)[O-])=C(C[n+]3cccc4c3CCC4)CS[C@H]12)c1csc(N)n1	–	500	–
CCN1CCN(C(=O)N[C@@H](C(=O)N[C@@H]2C(=O)N3[C@@H]2SC(C)(C)[C@@H]3C(=O)O)c2ccccc2)C(=O)C1=O	10	–	–
